Data published in ChEMBL document CHEMBL1134619, “Arylcyclopropanecarboxyl guanidines as novel, potent, and selective inhibitors of the sodium hydrogen exchanger isoform-1” (J Med Chem, 2001).

Experiments:
[1] = molecular target: Sodium/hydrogen exchanger 1 (Homo sapiens, UniProt P19634); assay: Screened in AP1 cells expressing human NHE-1 for sodium hydrogen exchange activity; format: functional, cell-based
Summary of the method: (§1)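 AP1 cell monolayers expressing the given human NHE isoform, loaded with BCECF-AM (5 µM final, 30 min, room temperature) in NaCl-HEPES pH 7.3. Acid load by NH4Cl-HEPES for 9 min, then washes in Na+-free choline buffer. Drug preincubation 7.5 min, then NaCl added (135 mM final). Fluorescence 485/444 nm excitation ratio (538 nm emission) read after 5 min, minus no-NaCl activity. IC50 from 8-point dose-response curve, mean ± SEM of several experiments.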

[2] = Volume distribution at steady state in rats was determined; format: ADME, organism-based; details: rat, in vivo; read-out: VSS
Summary of the method: (§2)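 Rats (n = 3) given a single 10 µmol/kg dose either intra-arterially or orally. Plasma samples analysed by LC/MS/MS. PK parameters are means ± SEM of the three animals.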

[3] = Half life period in rats was determined; format: ADME, organism-based; details: rat, in vivo; summary of the method: as §2
[4] = Oral bioavailability in rat; format: ADME, organism-based; details: in vivo; summary of the method: as §2
[5] = Plasma clearance in rats was determined; format: ADME, organism-based; details: rat; summary of the method: as §2
[6] = molecular target: T1, Sodium/hydrogen exchanger 2 (Homo sapiens, UniProt Q9UBY0); assay: Compound is screened in AP1 cells expressing human NHE-2 for sodium hydrogen exchange activity; format: functional, cell-based; summary of the method: as §1
T1 sequence (Q9UBY0 whole entry): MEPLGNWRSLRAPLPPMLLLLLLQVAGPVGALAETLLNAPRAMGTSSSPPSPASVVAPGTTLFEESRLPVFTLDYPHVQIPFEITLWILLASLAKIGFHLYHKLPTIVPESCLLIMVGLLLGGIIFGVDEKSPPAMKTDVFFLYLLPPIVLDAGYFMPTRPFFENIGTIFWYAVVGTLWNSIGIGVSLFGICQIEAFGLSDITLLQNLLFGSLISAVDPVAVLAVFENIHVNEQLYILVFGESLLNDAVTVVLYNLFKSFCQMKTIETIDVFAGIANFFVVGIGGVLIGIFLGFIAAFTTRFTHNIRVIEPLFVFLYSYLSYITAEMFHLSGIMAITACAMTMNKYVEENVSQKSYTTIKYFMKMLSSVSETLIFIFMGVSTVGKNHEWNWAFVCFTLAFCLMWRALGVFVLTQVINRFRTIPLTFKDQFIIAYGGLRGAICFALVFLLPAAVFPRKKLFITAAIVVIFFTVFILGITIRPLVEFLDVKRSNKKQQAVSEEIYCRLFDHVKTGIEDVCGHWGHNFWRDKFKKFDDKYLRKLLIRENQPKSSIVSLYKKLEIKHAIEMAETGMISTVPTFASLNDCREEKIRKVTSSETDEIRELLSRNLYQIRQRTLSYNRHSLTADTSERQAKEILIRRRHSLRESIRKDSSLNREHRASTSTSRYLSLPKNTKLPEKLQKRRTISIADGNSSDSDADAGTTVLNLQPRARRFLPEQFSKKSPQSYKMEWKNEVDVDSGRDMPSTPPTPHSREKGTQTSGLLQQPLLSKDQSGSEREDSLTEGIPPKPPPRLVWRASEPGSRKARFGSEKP

[7] = molecular target: T2, Sodium/hydrogen exchanger 3 (Homo sapiens, UniProt P48764); assay: Compound is screened in AP1 cells expressing human NHE-3 for sodium hydrogen exchange activity; format: functional, cell-based; summary of the method: as §1
T2 sequence (P48764 whole entry): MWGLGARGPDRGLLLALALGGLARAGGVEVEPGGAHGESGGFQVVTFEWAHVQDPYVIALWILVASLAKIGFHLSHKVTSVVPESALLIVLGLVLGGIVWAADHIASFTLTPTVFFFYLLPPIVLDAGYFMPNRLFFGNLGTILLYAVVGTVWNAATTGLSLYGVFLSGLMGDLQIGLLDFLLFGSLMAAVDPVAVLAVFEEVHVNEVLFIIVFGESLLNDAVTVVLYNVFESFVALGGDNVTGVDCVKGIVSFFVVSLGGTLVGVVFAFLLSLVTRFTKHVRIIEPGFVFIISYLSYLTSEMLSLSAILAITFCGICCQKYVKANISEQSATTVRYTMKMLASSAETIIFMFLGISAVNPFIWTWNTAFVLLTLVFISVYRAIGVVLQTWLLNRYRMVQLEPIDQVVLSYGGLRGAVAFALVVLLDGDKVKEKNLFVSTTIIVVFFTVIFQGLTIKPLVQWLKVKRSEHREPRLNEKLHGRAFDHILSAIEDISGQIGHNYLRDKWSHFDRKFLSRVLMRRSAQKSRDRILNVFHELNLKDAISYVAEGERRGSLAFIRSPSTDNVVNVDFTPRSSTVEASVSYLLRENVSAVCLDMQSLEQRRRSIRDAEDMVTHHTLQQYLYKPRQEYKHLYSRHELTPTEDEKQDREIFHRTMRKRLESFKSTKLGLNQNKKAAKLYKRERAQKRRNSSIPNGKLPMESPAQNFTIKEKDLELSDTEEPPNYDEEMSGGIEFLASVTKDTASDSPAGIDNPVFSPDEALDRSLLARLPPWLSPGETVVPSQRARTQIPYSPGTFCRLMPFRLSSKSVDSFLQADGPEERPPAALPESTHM

[8] = molecular target: T3, Sodium/hydrogen exchanger 5 (Homo sapiens, UniProt Q14940); assay: Compound is screened in AP1 cells expressing human NHE-5 for sodium hydrogen exchange activity; format: functional, cell-based; summary of the method: as §1
T3 sequence (Q14940 whole entry): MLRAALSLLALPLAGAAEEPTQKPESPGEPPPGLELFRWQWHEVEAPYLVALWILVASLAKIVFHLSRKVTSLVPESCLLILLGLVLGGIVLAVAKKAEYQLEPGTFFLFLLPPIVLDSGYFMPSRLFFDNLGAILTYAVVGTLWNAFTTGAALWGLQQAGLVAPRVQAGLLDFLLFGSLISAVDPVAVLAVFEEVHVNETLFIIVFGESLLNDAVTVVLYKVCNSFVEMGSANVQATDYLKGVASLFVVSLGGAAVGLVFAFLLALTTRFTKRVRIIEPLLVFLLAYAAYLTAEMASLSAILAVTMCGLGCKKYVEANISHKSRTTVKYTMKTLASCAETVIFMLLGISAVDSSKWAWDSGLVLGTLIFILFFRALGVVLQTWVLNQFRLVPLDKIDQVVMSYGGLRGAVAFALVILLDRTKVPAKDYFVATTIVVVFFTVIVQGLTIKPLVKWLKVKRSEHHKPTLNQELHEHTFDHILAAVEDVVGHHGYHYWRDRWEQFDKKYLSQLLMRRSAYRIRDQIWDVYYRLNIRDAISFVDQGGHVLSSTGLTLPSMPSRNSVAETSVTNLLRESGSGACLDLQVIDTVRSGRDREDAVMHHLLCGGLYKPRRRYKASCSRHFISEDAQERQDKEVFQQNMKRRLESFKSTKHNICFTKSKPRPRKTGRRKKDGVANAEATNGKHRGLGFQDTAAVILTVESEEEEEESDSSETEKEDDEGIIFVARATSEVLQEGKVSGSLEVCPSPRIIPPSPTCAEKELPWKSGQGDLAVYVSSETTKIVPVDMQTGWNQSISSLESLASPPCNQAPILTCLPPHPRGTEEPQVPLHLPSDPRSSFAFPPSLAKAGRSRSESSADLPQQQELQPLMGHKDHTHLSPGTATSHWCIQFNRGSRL

Sodium/hydrogen exchanger 1, sequence (P19634 whole entry, canonical isoform): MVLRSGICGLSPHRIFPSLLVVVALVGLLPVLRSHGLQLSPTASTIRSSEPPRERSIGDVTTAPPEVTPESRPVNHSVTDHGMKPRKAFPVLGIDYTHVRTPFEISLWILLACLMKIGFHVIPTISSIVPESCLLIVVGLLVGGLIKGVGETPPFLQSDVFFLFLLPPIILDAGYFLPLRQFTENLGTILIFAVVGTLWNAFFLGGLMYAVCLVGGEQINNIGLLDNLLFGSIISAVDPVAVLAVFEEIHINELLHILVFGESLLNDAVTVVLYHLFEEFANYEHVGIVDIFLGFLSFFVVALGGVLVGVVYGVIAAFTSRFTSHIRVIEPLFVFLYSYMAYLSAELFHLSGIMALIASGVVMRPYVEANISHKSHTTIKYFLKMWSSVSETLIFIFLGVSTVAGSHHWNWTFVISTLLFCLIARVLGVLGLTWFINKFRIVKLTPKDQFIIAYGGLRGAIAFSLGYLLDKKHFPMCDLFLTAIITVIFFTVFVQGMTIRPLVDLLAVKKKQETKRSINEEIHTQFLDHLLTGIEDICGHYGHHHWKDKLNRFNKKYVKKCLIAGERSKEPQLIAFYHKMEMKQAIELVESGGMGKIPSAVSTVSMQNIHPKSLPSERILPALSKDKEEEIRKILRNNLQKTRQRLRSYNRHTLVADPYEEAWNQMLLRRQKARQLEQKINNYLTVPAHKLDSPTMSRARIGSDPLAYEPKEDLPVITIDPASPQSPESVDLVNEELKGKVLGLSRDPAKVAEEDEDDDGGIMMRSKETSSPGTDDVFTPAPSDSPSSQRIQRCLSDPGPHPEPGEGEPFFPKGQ

Q: With `Cc1cc([C@@H]2[C@@H](C(=O)N=C(N)N)C2(C)C)ccc1F` as the compound, how does the IC50 [1] read?
A: Its IC50 is 32 nM.

Q: With `N=C(N)NC(=O)[C@H]1C[C@@H]1c1cccc([N+](=O)[O-])c1` as the compound, how does the IC50 [1] read?
A: Its IC50 is 1600 nM.

Q: With `N=C(N)NC(=O)[C@H]1C[C@@H]1c1cc(Cl)ccc1Cl` as the compound, how does the Vd [2] read?
A: Its Vd is 21 L/kg.

Q: And the IC50 [1]?
A: The IC50 was 40 nM.

Q: What about the half-life [3] of the same compound?
A: Its half-life is 3.4 h.

Q: What about the bioavailability [4] of the same compound?
A: The bioavailability was 13%.

Q: What about the clearance [5] of the same compound?
A: The clearance was 143 mL/min/kg.

Q: Which IC50 [1] does the source give for `CC(C)c1cc([C@@H]2[C@@H](C(=O)N=C(N)N)C2(C)C)ccc1F` here?
A: Its IC50 is 17 nM.

Q: Which IC50 [1] does the source give for `N=C(N)NC(=O)[C@H]1C[C@@H]1c1ccccc1Cl` here?
A: Its IC50 is 980 nM.

Q: With `CC(C)c1ccc([C@H]2C[C@@H]2C(=O)NC(=N)N)cc1` as the compound, how does the IC50 [1] read?
A: Its IC50 is > 30000 nM.

Q: For `N=C(N)NC(=O)[C@H]1C[C@@H]1c1ccc(F)c(Br)c1`, which IC50 [1] is on record?
A: The IC50 was 90 nM.

Q: For `CCc1cc([C@@H]2[C@@H](C(=O)NC(=N)N)C2(C)C)ccc1F`, which IC50 [1] is on record?
A: The IC50 was 5 nM.

Q: With `N=C(N)NC(=O)[C@H]1C[C@@H]1c1ccccc1` as the compound, how does the IC50 [1] read?
A: Its IC50 is 3500 nM.

Q: For `N=C(N)NC(=O)[C@H]1C[C@@H]1c1ccc(F)cc1`, which IC50 [1] is on record?
A: Its IC50 is 1600 nM.

Q: For `CC1(C)[C@H](C(=O)N=C(N)N)[C@H]1c1cc(Cl)ccc1Cl`, which Vd [2] is on record?
A: The Vd was 23 L/kg.

Q: And the IC50 [1]?
A: The IC50 was 5 nM.

Q: What about the half-life [3] of the same compound?
A: The half-life was 8 h.

Q: And the bioavailability [4]?
A: Its bioavailability is 47%.

Q: And the clearance [5]?
A: Its clearance is 44 mL/min/kg.

Q: Which IC50 [1] does the source give for `N=C(N)NC(=O)[C@H]1C[C@@H]1c1ccc(Cl)cc1` here?
A: Its IC50 is 2900 nM.

Q: Which IC50 [1] does the source give for `CC1(C)[C@H](C(=O)N=C(N)N)[C@H]1c1ccccc1` here?
A: Its IC50 is 69 nM.

Q: Which IC50 [1] does the source give for `COc1cccc([C@H]2C[C@@H]2C(=O)NC(=N)N)c1` here?
A: Its IC50 is 540 nM.

Q: For `N=C(N)NC(=O)[C@H]1C[C@@H]1c1cccc2c1CCO2`, which Vd [2] is on record?
A: The Vd was 6 L/kg.

Q: What about the IC50 [1] of the same compound?
A: The IC50 was 120 nM.

Q: What about the half-life [3] of the same compound?
A: The half-life was 1.3 h.

Q: And the bioavailability [4]?
A: The bioavailability was 49%.

Q: And the clearance [5]?
A: The clearance was 120 mL/min/kg.

Q: With `CC1(C)[C@H](C(=O)NC(=N)N)[C@H]1c1cccc(Cl)c1` as the compound, how does the IC50 [1] read?
A: The IC50 was 14 nM.

Q: With `COc1cccc([C@@H]2[C@@H](C(=O)NC(=N)N)C2(C)C)c1` as the compound, how does the IC50 [1] read?
A: Its IC50 is 12 nM.

Q: With `N=C(N)NC(=O)[C@H]1C[C@@H]1c1cccc(Cl)c1` as the compound, how does the IC50 [1] read?
A: Its IC50 is 280 nM.

Q: For `N=C(N)NC(=O)[C@H]1C[C@@H]1c1ccc([N+](=O)[O-])cc1`, which IC50 [1] is on record?
A: Its IC50 is > 30000 nM.

Q: With `CC1(C)[C@H](C(=O)N=C(N)N)[C@H]1c1ccc(F)c(Br)c1` as the compound, how does the IC50 [1] read?
A: Its IC50 is 3 nM.

Q: For `CC1(C)[C@H](C(=O)NC(=N)N)[C@H]1c1cc(Cl)cc(Cl)c1`, which IC50 [1] is on record?
A: Its IC50 is 6 nM.

Q: With `CC1(C)[C@H](C(=O)N=C(N)N)[C@H]1c1cccc2c1CCO2` as the compound, how does the Vd [2] read?
A: The Vd was 8.6 L/kg.

Q: What about the IC50 [6] of the same compound?
A: The IC50 was 1800 nM.

Q: And the IC50 [1]?
A: Its IC50 is 9 nM.

Q: What about the half-life [3] of the same compound?
A: The half-life was 3 h.

Q: What about the IC50 [7] of the same compound?
A: The IC50 was > 30000 nM.

Q: And the bioavailability [4]?
A: The bioavailability was 63%.

Q: And the clearance [5]?
A: Its clearance is 74 mL/min/kg.

Q: And the IC50 [8]?
A: Its IC50 is 3360 nM.

Q: With `CC(C)c1ccc(C(=O)NC(=N)N)cc1S(C)(=O)=O` [CARIPORIDE] as the compound, how does the IC50 [6] read?
A: Its IC50 is 62000 nM.

Q: And the IC50 [1]?
A: Its IC50 is 3400 nM.

Q: And the IC50 [7]?
A: Its IC50 is > 30000 nM.

Q: What about the IC50 [8] of the same compound?
A: Its IC50 is > 30000 nM.

Q: Which results are given for `Cc1cc(-n2cccc2)c(S(C)(=O)=O)cc1C(=O)NC(=N)N` [ENIPORIDE]?
A: IC50 [6]: 17000 nM; IC50 [1]: 380 nM; IC50 [7]: > 30000 nM; IC50 [8]: > 30000 nM
